Measurements as given in ChEMBL document CHEMBL1138845, “Design of non-nucleoside inhibitors of HIV-1 reverse transcriptase with improved drug resistance properties. 2” (J Med Chem, 2004).

Tests used:
MT4 [1] = test: Ratio of cytotoxic concentration to that of inhibitory concentration as selectivity index was determined by MT-4 assay; type: functional, Homo sapiens
In short: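 Index is the IC50 in uninfected MT4 cells divided by the antiviral IC50 in MT4 cells infected with wild-type HIV-1 or the nevirapine-resistant strain carrying RT mutation Y181C.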

HeLa [2] = test: Inhibitory concentration against human immunodeficiency virus type 1 (with Y181C resistant mutation) was determined in HeLa-CD4 MAGI assay; type: functional, cell-based
In short: (§1)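 Tested against a panel of recombinant, isogenic HIV-1 viruses, wild type and NNRTI-resistant strains carrying engineered single or double RT mutations. The readout was IC50.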

HeLa [3] = test: Inhibitory concentration against human immunodeficiency virus type 1 (with K103N resistant mutation) was determined in HeLa-CD4 MAGI assay; type: functional, cell-based; in short: as §1
HeLa [4] = test: Inhibitory concentration against human immunodeficiency virus type 1 (with V106A resistant mutation) was determined in HeLa-CD4 MAGI assay; type: functional, cell-based; in short: as §1
[5] = tested on: Human immunodeficiency virus 1; test: Inhibitory concentration against wild type human immunodeficiency virus type 1 was determined by recombinant virus assay; type: functional, organism-based
In short: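 Isogenic recombinant HIV-1 carrying wild-type RT, tested in parallel with a panel of NNRTI-resistant RT mutants built on the same background; activity reported as IC50.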

HeLa [6] = test: Inhibitory concentration against human immunodeficiency virus type 1 (with Y188C resistant mutation) was determined in HeLa-CD4 MAGI assay; type: functional, cell-based; in short: as §1
HeLa [7] = test: Inhibitory concentration against human immunodeficiency virus type 1 (with V108I/Y181C resistant mutation) was determined in HeLa-CD4 MAGI assay; type: functional, cell-based; in short: as §1
HeLa [8] = test: Inhibitory concentration against human immunodeficiency virus type 1 (with G190A resistant mutation) was determined in HeLa-CD4 MAGI assay; type: functional, cell-based; in short: as §1
HeLa [9] = test: Inhibitory concentration against human immunodeficiency virus type 1 (with V106A/Y181C resistant mutation) was determined in HeLa-CD4 MAGI assay; type: functional, cell-based; in short: as §1
HeLa [10] = test: Inhibitory concentration against human immunodeficiency virus type 1 (with K103N/V108I resistant mutation) was determined in HeLa-CD4 MAGI assay; type: functional, cell-based; in short: as §1
HeLa [11] = test: Inhibitory concentration against human immunodeficiency virus type 1 (with K103N/Y181C resistant mutation) was determined in HeLa-CD4 MAGI assay; type: functional, cell-based; in short: as §1
MT4 [12] = test: Inhibitory concentration against wild type human immunodeficiency virus type 1 was determined by MT-4 assay; type: functional, cell-based
HeLa [13] = test: Inhibitory concentration against human immunodeficiency virus type 1 (with K103N/G190A resistant mutation) was determined in HeLa-CD4 MAGI assay; type: functional, cell-based; in short: as §1
HeLa [14] = test: Inhibitory concentration against human immunodeficiency virus type 1 (with V108I resistant mutation) was determined in HeLa-CD4 MAGI assay; type: functional, cell-based; in short: as §1
MT4 [15] = test: Inhibitory concentration against nevirapine resistant strain (with Y181C mutation in HIV-1 RT gene) of human immunodeficiency virus type 1 was determined by MT-4 assay; type: functional, cell-based

SMILES | Ratio (MT4 [1]) | IC50 (HeLa [2]) [nM] | IC50 (HeLa [3]) [nM] | IC50 (HeLa [4]) [nM] | IC50 [5] [nM] | IC50 (HeLa [6]) [nM] | IC50 (HeLa [7]) [nM] | IC50 (HeLa [8]) [nM] | IC50 (HeLa [9]) [nM] | IC50 (HeLa [10]) [nM] | IC50 (HeLa [11]) [nM] | IC50 (MT4 [12]) [nM] | IC50 (HeLa [13]) [nM] | IC50 (HeLa [14]) [nM] | IC50 (MT4 [15]) [nM]
CC(C)c1c(O)nc2ccc(F)cc2c1OCC1CCC1 | >500 | 280 | 1700 | 1900 | 49 | 30 | 700 | 16 | > 2000 | > 2000 | > 2000 | 26 | 530 | 440 | 230
CCCc1c(O)nc2ccccc2c1OC1CCCC1 | >40000 | 630 | > 2000 | > 2000 | 350 | 180 | > 2000 | 270 | > 2000 | > 2000 | > 2000 | 380 | > 2000 | 1220 | 3900
CCCc1c(O)nc2ccc(OC(F)(F)F)cc2c1OC1CCCC1 | >40000 | 990 | > 2000 | > 2000 | 270 | 360 | > 2000 | 47 | > 2000 | > 2000 | > 2000 | 380 | > 2000 | 300 | 2500
CCCc1c(O)nc2cc(OC)ccc2c1OCC1CCC1 | >8000 | > 2000 | > 2000 | > 2000 | > 2000 | > 2000 | > 2000 | > 2000 | > 2000 | > 2000 | > 2000 | > 8000 | > 2000 | > 2000 | > 8000
CC(C)c1c(OC2CCCCC2)c2cc(Cl)ccc2[nH]c1=O | >40000 | 1400 | 170 | 1100 | 38 | 12 | ~800 | 27 | 430 | > 2000 | > 2000 | 23 | 190 | 110 | 360
CCCc1c(O)nc2ccc(OC)cc2c1OC1CCCC1 | >40000 | 710 | > 2000 | > 2000 | 420 | 160 | > 2000 | 710 | > 2000 | > 2000 | > 2000 | 1010 | > 2000 | 540 | 24000
CC(C)c1c(OC#CC2CC2)c2cc(F)ccc2[nH]c1=O | 16000 | 15 | 400 | 150 | 10 | 23 | 11 | 5 | 220 | 720 | 620 | – | 100 | 26 | 25
CC(C)Nc1cccnc1N1CCN(C(=O)c2cc3cc(NS(C)(=O)=O)ccc3[nH]2)CC1 [DELAVIRDINE] | – | – | 2650 | 870 | 159 | 124 | 10000 | 35 | 10000 | 3400 | 1250 | – | 8000 | 97 | –
Cc1ccnc2c1NC(=O)c1cccnc1N2C1CC1 [NEVIRAPINE] | – | > 10000 | – | ~10000 | 89 | – | > 10000 | > 10000 | > 10000 | – | > 50000 | – | – | – | –
O=C1Nc2ccc(Cl)cc2[C@@](C#CC2CC2)(C(F)(F)F)O1 [EFAVIRENZ] | – | 2 | 23 | 1 | – | 1 | 3 | 7 | 3 | – | 43 | – | 552 | – | –
